Consider three compounds from ChEMBL document CHEMBL3259739, “Synthesis and structure-activity relationship of trisubstituted thiazoles as Cdc7 kinase inhibitors” (Eur J Med Chem, 2014).

pIC50: −log10 of the molar value.

The target in data set [1] is Serine/threonine-protein kinase OSR1 (Homo sapiens) (UniProt O95747). In words: Inhibition of OSR1 (unknown origin) at 1 uM relative to control; values are per cent of control.
Data set [2] has as its target Ribosomal protein S6 kinase alpha-5 (Homo sapiens) (UniProt O75582). In words: Inhibition of RPS6KA5 (unknown origin) at 1 uM relative to control. To be noted: values are per cent of control.
Data set [3] concerns the target T1, Serine/threonine-protein kinase TAO2 (Homo sapiens) (UniProt Q9UL54).
T1 sequence (whole entry): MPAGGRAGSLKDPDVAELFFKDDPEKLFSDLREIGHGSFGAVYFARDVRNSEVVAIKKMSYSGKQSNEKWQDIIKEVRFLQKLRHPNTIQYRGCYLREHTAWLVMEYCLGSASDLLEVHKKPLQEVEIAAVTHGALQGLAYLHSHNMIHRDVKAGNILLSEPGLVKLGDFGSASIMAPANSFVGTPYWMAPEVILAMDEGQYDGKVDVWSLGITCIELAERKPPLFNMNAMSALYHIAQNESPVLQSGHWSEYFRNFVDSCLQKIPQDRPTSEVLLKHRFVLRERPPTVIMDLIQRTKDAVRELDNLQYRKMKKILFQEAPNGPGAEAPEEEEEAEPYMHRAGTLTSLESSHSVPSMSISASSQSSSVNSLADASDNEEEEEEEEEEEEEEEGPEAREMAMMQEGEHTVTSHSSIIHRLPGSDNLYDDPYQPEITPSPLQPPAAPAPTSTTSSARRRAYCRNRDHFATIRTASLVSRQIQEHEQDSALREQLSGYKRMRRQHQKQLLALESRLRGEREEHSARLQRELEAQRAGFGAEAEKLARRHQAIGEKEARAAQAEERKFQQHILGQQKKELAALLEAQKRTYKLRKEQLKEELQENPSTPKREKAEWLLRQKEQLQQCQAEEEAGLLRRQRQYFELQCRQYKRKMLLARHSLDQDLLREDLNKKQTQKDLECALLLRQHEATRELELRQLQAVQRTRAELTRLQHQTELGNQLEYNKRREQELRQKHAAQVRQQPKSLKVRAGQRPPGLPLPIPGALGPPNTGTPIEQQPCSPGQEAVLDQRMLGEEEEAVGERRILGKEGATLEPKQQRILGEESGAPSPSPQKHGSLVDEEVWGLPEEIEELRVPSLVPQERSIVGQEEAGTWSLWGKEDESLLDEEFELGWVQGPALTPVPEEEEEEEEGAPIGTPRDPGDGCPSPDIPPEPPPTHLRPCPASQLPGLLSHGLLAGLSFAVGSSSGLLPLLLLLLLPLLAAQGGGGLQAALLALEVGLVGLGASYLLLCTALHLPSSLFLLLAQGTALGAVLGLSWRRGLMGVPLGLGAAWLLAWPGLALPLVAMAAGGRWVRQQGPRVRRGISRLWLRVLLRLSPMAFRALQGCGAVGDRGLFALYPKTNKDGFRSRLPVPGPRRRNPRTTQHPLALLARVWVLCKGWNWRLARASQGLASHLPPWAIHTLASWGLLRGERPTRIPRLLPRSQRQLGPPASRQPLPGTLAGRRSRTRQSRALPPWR
In words: Inhibition of TAOK2 (unknown origin) at 1 uM relative to control. To be noted: values are per cent of control. The method in brief:
(§1)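 KinomeSCAN competitive binding panel of 100 kinases; compounds tested at 1 µM in duplicate; read-out is percent […] control.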

The target in data set [4] is Serine/threonine-protein kinase PLK1 (Homo sapiens) (UniProt P53350). In words: Inhibition of PLK1 (unknown origin) at 1 uM relative to control. To be noted: values are per cent of control. The gist of the method: as §1
Data set [5] has as its target Mitogen-activated protein kinase kinase kinase kinase 4 (Homo sapiens) (UniProt O95819). The data set is described as follows: Inhibition of MAP4K4 (unknown origin) at 1 uM relative to control; values are per cent of control.
In data set [6] the target is T2, Interleukin-1 receptor-associated kinase 4 (Homo sapiens) (UniProt Q9NWZ3).
T2 sequence (whole entry): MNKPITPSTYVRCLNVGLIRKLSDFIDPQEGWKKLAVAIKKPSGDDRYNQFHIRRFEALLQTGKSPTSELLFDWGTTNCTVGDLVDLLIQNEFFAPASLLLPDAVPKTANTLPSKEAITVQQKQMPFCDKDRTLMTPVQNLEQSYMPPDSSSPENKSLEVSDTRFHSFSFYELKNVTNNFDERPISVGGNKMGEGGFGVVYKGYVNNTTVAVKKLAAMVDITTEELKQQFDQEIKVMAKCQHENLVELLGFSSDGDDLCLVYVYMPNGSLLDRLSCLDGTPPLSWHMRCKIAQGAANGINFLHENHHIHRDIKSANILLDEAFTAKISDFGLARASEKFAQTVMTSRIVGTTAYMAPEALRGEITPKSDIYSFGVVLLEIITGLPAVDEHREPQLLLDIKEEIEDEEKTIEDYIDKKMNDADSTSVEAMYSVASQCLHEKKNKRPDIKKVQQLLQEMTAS
The data set is described as follows: Inhibition of IRAK4 (unknown origin) at 1 uM relative to control; values are per cent of control.

The target in data set [7] is Mitogen-activated protein kinase 10 (Homo sapiens) (UniProt P53779). In words: Inhibition of JNK3 (unknown origin) at 1 uM relative to control; values are per cent of control.
Data set [8] in a line: Intrinsic clearance in rat liver microsomes at 1 uM after 30 mins by reverse phase HPLC analysis in presence of NADPH. In kind it is ADME. The settings on record: read-out: CLH. The method in brief:
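Reactions were stopped with MeCN after 0 or 30 min. Samples were analysed by reverse-phase HPLC–tandem MS to give intrinsic clearance (µl/min/mg).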
(In general: Microsomes from liver hold many membrane-bound enzymes, among them those of drug oxidation.)

The target in data set [9] is Dual specificity tyrosine-phosphorylation-regulated kinase 1B (Homo sapiens) (UniProt Q9Y463). The data set is described as follows: Inhibition of DYRK1B (unknown origin) at 1 uM relative to control; values are per cent of control.
Data set [10] addresses Serine/threonine-protein kinase Nek4 (Homo sapiens) (UniProt P51957). In words: Inhibition of NEK4 (unknown origin) at 1 uM relative to control; values are per cent of control.
Data set [11] concerns the target Cyclin-dependent kinase 2/cyclin E1 (Homo sapiens, UniProt P24941). The data set is described as follows: Inhibition of CDK2/Cyclin-E (unknown origin) using maltose binding protein as substrate by HTRF assay. Format: protein-complex assay. A general note: Time-resolved FRET reads energy transfer from a long-lived donor to a nearby acceptor.

The pIC50 is the negative decadic logarithm of the IC50, by convention in mol/L.

Serine/threonine-protein kinase Nek4 (Homo sapiens), sequence (P51957 whole entry, looked up): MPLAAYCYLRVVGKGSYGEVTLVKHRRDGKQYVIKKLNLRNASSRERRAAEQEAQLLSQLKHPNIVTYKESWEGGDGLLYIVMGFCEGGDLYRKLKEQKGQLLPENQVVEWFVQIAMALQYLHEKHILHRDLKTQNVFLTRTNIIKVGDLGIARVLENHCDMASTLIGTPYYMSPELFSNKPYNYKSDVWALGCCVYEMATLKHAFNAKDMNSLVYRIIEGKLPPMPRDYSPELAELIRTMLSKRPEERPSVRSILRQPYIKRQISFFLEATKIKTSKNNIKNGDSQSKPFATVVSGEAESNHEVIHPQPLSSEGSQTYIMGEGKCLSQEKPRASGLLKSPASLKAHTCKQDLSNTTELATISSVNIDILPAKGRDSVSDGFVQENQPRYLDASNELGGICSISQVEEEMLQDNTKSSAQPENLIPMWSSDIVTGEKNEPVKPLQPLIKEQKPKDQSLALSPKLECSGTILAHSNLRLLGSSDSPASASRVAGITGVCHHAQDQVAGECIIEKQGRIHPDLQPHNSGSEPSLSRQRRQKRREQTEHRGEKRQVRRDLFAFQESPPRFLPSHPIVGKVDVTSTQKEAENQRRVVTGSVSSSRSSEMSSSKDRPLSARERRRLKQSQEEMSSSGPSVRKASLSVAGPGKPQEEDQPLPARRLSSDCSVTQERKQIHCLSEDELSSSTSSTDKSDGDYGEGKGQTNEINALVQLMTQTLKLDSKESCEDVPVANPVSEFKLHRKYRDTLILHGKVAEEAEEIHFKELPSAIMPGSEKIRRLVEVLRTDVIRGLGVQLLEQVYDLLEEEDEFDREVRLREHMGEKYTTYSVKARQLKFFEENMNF
Serine/threonine-protein kinase OSR1 (Homo sapiens), sequence (O95747 2-527 limits assumed): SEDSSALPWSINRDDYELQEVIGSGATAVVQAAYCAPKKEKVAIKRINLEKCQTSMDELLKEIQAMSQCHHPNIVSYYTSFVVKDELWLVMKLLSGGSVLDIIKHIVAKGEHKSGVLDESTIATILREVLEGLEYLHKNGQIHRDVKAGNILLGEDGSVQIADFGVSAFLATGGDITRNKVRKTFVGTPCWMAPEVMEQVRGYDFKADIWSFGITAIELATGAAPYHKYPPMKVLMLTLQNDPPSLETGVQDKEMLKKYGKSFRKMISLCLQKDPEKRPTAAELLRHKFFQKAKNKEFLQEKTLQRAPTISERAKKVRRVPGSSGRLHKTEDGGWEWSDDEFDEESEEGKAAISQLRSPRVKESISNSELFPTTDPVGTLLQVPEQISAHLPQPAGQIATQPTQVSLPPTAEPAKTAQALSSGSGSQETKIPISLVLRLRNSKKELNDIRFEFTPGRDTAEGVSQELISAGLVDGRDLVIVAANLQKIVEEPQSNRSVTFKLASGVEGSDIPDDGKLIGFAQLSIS
Mitogen-activated protein kinase 10 (Homo sapiens), sequence (P53779 whole entry): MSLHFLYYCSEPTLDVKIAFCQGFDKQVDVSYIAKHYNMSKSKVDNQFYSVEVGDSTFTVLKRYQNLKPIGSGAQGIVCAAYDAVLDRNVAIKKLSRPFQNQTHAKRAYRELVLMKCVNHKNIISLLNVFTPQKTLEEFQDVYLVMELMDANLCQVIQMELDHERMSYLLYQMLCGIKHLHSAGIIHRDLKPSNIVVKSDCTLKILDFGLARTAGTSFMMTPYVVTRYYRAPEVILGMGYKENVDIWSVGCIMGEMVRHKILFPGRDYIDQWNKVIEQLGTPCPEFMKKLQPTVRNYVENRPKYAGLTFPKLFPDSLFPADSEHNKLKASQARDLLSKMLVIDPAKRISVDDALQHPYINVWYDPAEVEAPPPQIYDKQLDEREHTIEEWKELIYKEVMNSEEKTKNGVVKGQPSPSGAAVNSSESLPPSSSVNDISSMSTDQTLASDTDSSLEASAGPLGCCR
Ribosomal protein S6 kinase alpha-5 (Homo sapiens), sequence (O75582 whole entry, looked up): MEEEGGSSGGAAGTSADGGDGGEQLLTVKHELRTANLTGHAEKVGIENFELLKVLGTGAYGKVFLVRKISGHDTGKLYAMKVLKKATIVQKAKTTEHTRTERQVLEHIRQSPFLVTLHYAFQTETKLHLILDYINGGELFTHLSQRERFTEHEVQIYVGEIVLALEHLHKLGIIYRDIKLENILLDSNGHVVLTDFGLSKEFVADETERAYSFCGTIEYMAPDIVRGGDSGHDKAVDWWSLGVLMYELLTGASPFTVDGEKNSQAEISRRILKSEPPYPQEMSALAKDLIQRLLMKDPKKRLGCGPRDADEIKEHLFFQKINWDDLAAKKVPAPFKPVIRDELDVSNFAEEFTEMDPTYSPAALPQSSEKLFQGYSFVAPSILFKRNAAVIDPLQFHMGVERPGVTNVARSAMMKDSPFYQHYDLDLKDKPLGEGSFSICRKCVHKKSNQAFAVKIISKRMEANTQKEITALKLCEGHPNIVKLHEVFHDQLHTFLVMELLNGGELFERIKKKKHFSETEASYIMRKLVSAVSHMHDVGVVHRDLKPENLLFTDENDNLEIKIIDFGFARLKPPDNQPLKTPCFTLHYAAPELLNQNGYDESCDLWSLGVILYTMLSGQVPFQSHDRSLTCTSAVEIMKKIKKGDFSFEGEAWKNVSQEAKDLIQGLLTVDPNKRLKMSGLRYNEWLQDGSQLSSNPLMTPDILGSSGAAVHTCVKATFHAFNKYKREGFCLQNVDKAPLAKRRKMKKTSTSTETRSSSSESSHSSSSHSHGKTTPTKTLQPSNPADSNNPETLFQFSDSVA
Dual specificity tyrosine-phosphorylation-regulated kinase 1B (Homo sapiens), sequence (Q9Y463 whole entry, looked up): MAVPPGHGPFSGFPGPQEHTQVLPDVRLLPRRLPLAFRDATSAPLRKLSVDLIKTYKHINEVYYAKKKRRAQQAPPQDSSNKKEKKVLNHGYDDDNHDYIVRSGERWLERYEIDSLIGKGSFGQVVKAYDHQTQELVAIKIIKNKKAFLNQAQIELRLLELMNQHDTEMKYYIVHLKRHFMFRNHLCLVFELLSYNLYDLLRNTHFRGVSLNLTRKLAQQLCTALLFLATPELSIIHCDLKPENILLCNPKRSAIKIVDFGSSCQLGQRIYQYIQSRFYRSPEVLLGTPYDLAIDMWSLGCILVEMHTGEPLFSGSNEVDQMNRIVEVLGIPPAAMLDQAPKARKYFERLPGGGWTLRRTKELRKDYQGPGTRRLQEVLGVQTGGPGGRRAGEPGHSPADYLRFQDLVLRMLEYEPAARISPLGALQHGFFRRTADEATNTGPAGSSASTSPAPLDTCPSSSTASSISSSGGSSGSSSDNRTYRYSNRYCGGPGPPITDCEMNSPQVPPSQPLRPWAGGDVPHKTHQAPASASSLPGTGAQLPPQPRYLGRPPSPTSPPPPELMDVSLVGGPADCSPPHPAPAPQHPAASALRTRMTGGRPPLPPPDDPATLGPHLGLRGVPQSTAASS
Mitogen-activated protein kinase kinase kinase kinase 4 (Homo sapiens), sequence (O95819 2-1239 limits assumed): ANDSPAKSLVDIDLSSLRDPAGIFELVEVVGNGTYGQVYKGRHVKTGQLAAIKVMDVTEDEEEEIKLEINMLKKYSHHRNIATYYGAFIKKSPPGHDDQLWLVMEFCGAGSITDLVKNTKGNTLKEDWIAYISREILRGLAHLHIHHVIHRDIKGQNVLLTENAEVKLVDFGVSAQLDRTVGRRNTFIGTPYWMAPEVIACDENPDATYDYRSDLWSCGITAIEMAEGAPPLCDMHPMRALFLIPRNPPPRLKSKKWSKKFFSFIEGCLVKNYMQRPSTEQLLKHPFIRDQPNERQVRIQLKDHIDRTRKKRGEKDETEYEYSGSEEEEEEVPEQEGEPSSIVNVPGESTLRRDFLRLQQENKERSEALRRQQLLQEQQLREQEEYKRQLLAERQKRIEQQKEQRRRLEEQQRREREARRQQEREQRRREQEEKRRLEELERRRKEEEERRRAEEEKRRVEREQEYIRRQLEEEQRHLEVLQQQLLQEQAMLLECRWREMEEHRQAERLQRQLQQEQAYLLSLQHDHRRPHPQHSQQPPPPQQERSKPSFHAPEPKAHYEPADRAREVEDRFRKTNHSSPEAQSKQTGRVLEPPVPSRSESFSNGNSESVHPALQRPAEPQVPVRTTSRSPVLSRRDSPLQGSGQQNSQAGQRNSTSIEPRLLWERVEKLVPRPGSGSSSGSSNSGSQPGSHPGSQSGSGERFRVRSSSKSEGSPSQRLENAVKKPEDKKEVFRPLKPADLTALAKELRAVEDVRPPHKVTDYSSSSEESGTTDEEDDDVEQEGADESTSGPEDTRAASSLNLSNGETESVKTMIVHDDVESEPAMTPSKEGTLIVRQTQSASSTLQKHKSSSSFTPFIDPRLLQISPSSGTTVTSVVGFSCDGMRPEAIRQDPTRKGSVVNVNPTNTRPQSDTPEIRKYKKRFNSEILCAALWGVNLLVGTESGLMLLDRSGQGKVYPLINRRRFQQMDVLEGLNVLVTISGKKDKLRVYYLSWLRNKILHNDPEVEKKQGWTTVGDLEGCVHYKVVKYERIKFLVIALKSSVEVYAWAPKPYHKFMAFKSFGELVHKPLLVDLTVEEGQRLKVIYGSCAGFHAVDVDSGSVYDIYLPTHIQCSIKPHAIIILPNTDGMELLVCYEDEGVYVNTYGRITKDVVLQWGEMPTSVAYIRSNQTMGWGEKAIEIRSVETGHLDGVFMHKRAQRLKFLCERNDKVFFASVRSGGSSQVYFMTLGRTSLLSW

In the case of `NC(=O)c1sc(-c2ccnc(N)n2)nc1-c1ccc(Cl)cc1Cl`, the residual activity in data set [1] amounted to 82%; in [5], 72%; in data set [6], 91%; in data set [7], 83%; in data set [9], 0.4%; in data set [10] it was 93%. Also, the residual binding, % of control in data set [2] is 100%; in data set [3] it was 55%; in data set [4], 100%. Besides, in [8], the microsomal CLint at 1 µM came out at 22 µL/min/mg. Also, the negative logarithm of the IC50 (pIC50) in [11] was 5.74.

As for `CCOC(=O)c1sc(-c2ccncc2)nc1O`, the residual activity in data set [1] stood at 100%; in data set [5], 80%; in data set [6], 100%; in [7] it was 93%; in data set [9] it was 86%; in [10], 100%. Besides, the residual binding, % of control in [2], in [3] and in data set [4] was 100% in each case. Also, the microsomal CLint at 1 µM in data set [8] is less than 14 µL/min/mg. Also, the pIC50 in data set [11] is less than 3.90.

Consider `COc1ccc(-c2nc(-c3ccnc(N)n3)sc2C(N)=O)c(Cl)c1`, for which the residual activity came to 92% in [1]; 89% in data set [5]; 100% in data set [6]; 46% in [7]; 0.3% in [9]; 76% in [10]. The residual binding, % of control came out at 100% in [2], 25% in [3] and 88% in [4]. For the same compound, in data set [8], the microsomal CLint at 1 µM was determined as 99 µL/min/mg. Besides, the pIC50 in [11] was 4.97.
